Drawing on ChEMBL document CHEMBL4354843, “Structure-Based Design of a Potent and Selective Covalent Inhibitor for SRC Kinase That Targets a P-Loop Cysteine” (J Med Chem, 2020), this text covers Activity, IC50 and half-life for one compound.

Series [1] addresses Atypical kinase COQ8B, mitochondrial (Homo sapiens) (UniProt Q96D53). Kind of series: Binding affinity to wild-type human full length ADCK4 (M1 to S544 residues) expressed in bacterial expression system assessed as residual binding level at 1 uM by Kinomescan method relative to control. The method in brief: (§1)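 Active-site-directed KinomeScan competition binding panel covering 468 kinases, compound tested at 1 μM. Each readout is the kinase signal remaining with compound, expressed as a percentage of the DMSO control. […]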

The target in series [2] is Macrophage colony-stimulating factor 1 receptor (Homo sapiens) (UniProt P07333). Kind of series: Binding affinity to wild-type human partial length CSF1R (I564 to S939 residues) expressed in bacterial expression system assessed as residual binding level at 1 uM by Kinomescan method relative to control. The method in brief: (§2)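 Active-site-directed competition binding panel of 468 kinases (KinomeScan), compound at 1 μM. The read-out is kinase remaining bound, given as a percentage of the DMSO control. […]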

Series [3] deals with Cyclin-dependent kinase-like 1 (Homo sapiens) (UniProt Q00532). Kind of series: Binding affinity to wild-type human full length CDKL1 (M1 to I358 residues) expressed in mammalian expression system assessed as residual binding level at 1 uM by Kinomescan method relative to control. The method in brief: (§3)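 KinomeScan, an active site-directed competition binding panel of 468 kinases. The test compound was at 1 μM. The readout is remaining kinase binding as a percentage of the DMSO control. Scores above 35% were treated as weak binding and not listed.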

Series [4] has as its target Cyclin-dependent kinase 17 (Homo sapiens) (UniProt Q00537). Kind of series: Binding affinity to wild-type human full length PCTK2 (M1 to F523 residues) expressed in bacterial expression system assessed as residual binding level at 1 uM by Kinomescan method relative to control. The method in brief: (§4)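 Active-site-directed competition binding panel (KinomeScan) covering 468 kinases. Test agent was screened at 1 μM. The read-out is the remaining kinase signal expressed relative to a DMSO control. Scores above 35%, taken as weak binding, were not reported.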

The target of series [5] is Serine/threonine-protein kinase OSR1 (Homo sapiens) (UniProt O95747). Kind of series: Binding affinity to wild-type human full length OSR1 (M1 to S527 residues) expressed in mammalian expression system assessed as residual binding level at 1 uM by Kinomescan method relative to control. The method in brief:
as §4

For series [6], the target named is Platelet-derived growth factor receptor beta (Homo sapiens) (UniProt P09619). Kind of series: Binding affinity to wild-type human partial length PDGFRB (V582 to Y1009 residues) expressed in bacterial expression system assessed as residual binding level at 1 uM by Kinomescan method relative to control. The method in brief: as §2
For series [7], the target named is Receptor tyrosine-protein kinase erbB-2 (Homo sapiens) (UniProt P04626). Kind of series: Binding affinity to wild-type human partial length ERBB2 (K646 to V1225 residues) expressed in mammalian expression system assessed as residual binding level at 1 uM by Kinomescan method relative to control. The method in brief:
as §2

For series [8], the target named is Calcium-dependent protein kinase 1 (Plasmodium falciparum) (UniProt P62344). Kind of series: Binding affinity to wild-type Plasmodium falciparum full length CDPK1 (M1 to S524 residues) expressed in mammalian expression system assessed as residual binding level at 1 uM by Kinomescan method relative to control. The method in brief:
as §3

The target of series [9] is Serine/threonine-protein kinase 32A (Homo sapiens) (UniProt Q8WU08). Kind of series: Binding affinity to wild-type human full length YANK1 (M1 to L396 residues) expressed in mammalian expression system assessed as residual binding level at 1 uM by Kinomescan method relative to control.
Series [10] deals with Cyclin-dependent kinase 19 (Homo sapiens) (UniProt Q9BWU1). Kind of series: Binding affinity to wild-type human partial length CDK11 (M1 to N360 residues) expressed in bacterial expression system assessed as residual binding level at 1 uM by Kinomescan method relative to control. The method in brief:
as §3

In the next series the test system is MDA-MB-231. Kind of series: Antiproliferative activity against human MDA-MB-231 cells assessed as reduction in cell viability incubated for 72 hrs by cell-titer glo assay. The settings on record: MDA-MB-231, 72 h.
Series [11] addresses Mitogen-activated protein kinase kinase kinase kinase 1 (Homo sapiens) (UniProt Q92918). Kind of series: Binding affinity to wild-type human full length HPK1 (M1 to R799 residues) expressed in bacterial expression system assessed as residual binding level at 1 uM by Kinomescan method relative to control. The method in brief:
as §1

The target of series [12] is Phosphatidylinositol 4-phosphate 5-kinase type-1 alpha (Homo sapiens) (UniProt Q99755). Kind of series: Binding affinity to wild-type human full length PIP5K1A (M1 to H562 residues) expressed in bacterial expression system assessed as residual binding level at 1 uM by Kinomescan method relative to control. The method in brief: as §4
Series [13] deals with Phosphatidylinositol 4,5-bisphosphate 3-kinase catalytic subunit alpha isoform (Homo sapiens), P42336 [C420R]. Kind of series: Binding affinity to human partial length PIK3CA C420R mutant (R108 to N1068 residues) expressed in mammalian expression system assessed as residual binding level at 1 uM by Kinomescan method relative to control. The method in brief: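 KinomeScan active site-directed competition binding panel (468 kinases), compound tested at 1 μM. Result expressed as remaining kinase signal versus DMSO control (percent of control).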

Series [14] concerns the target Serine/threonine-protein kinase 17B (Homo sapiens) (UniProt O94768). Kind of series: Binding affinity to wild-type human full length DRAK2 (M1 to C372 residues) expressed in bacterial expression system assessed as residual binding level at 1 uM by Kinomescan method relative to control. The method in brief:
as §1

Series [15] addresses Serine/threonine-protein kinase SIK1 (Homo sapiens) (UniProt P57059). Kind of series: Binding affinity to wild-type human partial length SIK (M1 to Y304 residues) expressed in bacterial expression system assessed as residual binding level at 1 uM by Kinomescan method relative to control. The method in brief: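 Active site-directed competition binding panel (KinomeScan, 468 kinases). Test compound at 1 μM. Read-out is kinase binding remaining versus DMSO control, expressed as percent of control. Scores above 35% are treated as weak binding.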

Series [16] concerns the target Casein kinase I isoform delta (Homo sapiens) (UniProt P48730). Kind of series: Binding affinity to wild-type human full length CSNK1D (M1 to K409 residues) expressed in bacterial expression system assessed as residual binding level at 1 uM by Kinomescan method relative to control. The method in brief: as §1
A short description of series [17]: Half life in B6 mouse at 5 mg/kg, ip. In kind it is ADME, organism-based. The settings on record: in vivo. The method in brief:
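PK in B6 mice. Single 5 mg/kg intraperitoneal dose in 5% DMSO/95% D5W. Half-life and AUC reported.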

For series [18], the target named is Rho-associated protein kinase 2 (Homo sapiens) (UniProt O75116). Kind of series: Binding affinity to wild-type human partial length ROCK2 (M1 to T431 residues) expressed in mammalian expression system assessed as residual binding level at 1 uM by Kinomescan method relative to control.
The test system of another series is NCI-H1975. Kind of series: Antiproliferative activity against human NCI-H1975 cells assessed as reduction in cell viability incubated for 72 hrs by cell-titer glo assay. Particulars: NCI-H1975, 72 h.
The target in series [19] is Ephrin type-B receptor 1 (Homo sapiens) (UniProt P54762). Kind of series: Binding affinity to wild-type human partial length EPHB1 (P589 to T911 residues) expressed in bacterial expression system assessed as residual binding level at 1 uM by Kinomescan method relative to control.
Chain of Ephrin type-B receptor 1 (Homo sapiens) (P54762 whole entry, the tested form may be a part): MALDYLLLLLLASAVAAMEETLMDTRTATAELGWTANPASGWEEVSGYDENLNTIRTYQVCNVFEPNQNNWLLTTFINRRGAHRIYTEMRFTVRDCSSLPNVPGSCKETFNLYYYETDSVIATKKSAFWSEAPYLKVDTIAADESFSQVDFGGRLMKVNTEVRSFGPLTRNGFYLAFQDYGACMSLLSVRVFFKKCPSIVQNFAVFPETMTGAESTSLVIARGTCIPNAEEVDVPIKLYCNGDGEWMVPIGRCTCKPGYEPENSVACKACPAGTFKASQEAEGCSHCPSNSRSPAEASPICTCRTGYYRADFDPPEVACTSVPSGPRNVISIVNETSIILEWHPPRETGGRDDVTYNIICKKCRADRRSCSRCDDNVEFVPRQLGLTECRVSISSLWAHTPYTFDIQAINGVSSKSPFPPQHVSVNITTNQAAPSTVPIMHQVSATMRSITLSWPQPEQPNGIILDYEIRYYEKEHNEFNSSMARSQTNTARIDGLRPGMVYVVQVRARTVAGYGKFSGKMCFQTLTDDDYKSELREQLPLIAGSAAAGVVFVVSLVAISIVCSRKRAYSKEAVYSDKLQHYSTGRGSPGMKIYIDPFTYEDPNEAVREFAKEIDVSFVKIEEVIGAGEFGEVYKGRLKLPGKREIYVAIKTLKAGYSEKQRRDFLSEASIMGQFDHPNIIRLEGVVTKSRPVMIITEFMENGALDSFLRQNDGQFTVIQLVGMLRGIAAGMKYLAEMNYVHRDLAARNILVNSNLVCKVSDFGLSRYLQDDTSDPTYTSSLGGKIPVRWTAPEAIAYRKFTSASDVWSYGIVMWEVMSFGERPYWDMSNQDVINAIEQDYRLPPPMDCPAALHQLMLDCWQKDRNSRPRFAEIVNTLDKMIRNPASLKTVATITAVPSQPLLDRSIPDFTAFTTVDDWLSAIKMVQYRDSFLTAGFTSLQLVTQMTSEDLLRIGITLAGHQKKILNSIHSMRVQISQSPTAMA

Chain of Serine/threonine-protein kinase 17B (Homo sapiens) (O94768 whole entry, the tested form may be a part): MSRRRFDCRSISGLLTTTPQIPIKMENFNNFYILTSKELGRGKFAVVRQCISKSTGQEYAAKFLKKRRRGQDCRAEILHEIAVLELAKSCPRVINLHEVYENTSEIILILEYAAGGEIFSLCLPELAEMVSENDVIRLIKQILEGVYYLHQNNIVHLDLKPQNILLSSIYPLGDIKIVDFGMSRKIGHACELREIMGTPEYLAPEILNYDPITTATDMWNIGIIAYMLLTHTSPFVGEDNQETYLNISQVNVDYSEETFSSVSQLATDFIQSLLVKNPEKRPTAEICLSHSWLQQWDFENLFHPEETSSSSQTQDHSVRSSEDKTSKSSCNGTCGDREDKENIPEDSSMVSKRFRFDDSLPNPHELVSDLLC
Chain of Serine/threonine-protein kinase 32A (Homo sapiens) (Q8WU08 whole entry, the tested form may be a part): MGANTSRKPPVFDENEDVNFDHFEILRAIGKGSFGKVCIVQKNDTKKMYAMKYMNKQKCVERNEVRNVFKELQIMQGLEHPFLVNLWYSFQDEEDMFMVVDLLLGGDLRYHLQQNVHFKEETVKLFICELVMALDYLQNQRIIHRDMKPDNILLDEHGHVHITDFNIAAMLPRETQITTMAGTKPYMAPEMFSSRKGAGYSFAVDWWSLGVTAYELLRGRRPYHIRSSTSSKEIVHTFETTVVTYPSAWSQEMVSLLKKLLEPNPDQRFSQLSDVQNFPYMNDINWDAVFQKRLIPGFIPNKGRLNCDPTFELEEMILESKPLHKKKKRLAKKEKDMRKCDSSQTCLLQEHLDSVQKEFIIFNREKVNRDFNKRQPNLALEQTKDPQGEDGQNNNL
Chain of Phosphatidylinositol 4-phosphate 5-kinase type-1 alpha (Homo sapiens) (Q99755 whole entry, the tested form may be a part, canonical isoform): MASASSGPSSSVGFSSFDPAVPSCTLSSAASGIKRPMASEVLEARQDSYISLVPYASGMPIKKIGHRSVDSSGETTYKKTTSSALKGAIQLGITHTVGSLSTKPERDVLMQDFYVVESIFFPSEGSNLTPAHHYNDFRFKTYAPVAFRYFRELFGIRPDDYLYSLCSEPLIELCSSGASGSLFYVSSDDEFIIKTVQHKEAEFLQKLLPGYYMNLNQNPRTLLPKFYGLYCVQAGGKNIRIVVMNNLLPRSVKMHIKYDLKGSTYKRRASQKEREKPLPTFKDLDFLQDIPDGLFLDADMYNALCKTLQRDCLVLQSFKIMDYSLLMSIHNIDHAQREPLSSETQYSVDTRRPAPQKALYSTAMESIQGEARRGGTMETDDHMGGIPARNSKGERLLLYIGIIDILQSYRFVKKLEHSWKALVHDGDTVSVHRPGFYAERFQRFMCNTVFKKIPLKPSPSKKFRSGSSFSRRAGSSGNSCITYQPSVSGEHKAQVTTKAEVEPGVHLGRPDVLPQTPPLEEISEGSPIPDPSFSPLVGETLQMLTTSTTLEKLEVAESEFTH
Chain of Mitogen-activated protein kinase kinase kinase kinase 1 (Homo sapiens) (Q92918 whole entry, looked up, the tested form may be a part): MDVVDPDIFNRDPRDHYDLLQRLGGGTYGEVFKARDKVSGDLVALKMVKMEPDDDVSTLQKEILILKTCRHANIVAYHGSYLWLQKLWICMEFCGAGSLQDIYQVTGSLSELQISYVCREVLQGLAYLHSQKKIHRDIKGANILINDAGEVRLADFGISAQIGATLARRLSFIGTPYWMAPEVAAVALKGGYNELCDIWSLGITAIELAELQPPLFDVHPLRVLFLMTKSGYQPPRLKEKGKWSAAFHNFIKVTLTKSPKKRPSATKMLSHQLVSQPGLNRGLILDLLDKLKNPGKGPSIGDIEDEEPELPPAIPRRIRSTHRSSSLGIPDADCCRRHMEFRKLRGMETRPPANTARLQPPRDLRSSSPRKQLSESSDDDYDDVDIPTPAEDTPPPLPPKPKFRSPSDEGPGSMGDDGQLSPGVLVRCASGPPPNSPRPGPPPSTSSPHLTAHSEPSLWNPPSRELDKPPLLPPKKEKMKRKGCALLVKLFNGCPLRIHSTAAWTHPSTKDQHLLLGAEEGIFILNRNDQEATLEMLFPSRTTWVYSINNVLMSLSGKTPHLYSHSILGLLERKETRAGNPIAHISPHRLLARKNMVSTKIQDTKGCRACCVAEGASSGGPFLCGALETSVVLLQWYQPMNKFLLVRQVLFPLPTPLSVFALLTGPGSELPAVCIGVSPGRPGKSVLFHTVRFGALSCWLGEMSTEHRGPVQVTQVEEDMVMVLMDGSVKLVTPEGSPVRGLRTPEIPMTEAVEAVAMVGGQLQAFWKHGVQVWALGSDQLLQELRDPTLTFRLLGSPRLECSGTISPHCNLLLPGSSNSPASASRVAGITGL
Chain of Platelet-derived growth factor receptor beta (Homo sapiens) (P09619 whole entry, the tested form may be a part): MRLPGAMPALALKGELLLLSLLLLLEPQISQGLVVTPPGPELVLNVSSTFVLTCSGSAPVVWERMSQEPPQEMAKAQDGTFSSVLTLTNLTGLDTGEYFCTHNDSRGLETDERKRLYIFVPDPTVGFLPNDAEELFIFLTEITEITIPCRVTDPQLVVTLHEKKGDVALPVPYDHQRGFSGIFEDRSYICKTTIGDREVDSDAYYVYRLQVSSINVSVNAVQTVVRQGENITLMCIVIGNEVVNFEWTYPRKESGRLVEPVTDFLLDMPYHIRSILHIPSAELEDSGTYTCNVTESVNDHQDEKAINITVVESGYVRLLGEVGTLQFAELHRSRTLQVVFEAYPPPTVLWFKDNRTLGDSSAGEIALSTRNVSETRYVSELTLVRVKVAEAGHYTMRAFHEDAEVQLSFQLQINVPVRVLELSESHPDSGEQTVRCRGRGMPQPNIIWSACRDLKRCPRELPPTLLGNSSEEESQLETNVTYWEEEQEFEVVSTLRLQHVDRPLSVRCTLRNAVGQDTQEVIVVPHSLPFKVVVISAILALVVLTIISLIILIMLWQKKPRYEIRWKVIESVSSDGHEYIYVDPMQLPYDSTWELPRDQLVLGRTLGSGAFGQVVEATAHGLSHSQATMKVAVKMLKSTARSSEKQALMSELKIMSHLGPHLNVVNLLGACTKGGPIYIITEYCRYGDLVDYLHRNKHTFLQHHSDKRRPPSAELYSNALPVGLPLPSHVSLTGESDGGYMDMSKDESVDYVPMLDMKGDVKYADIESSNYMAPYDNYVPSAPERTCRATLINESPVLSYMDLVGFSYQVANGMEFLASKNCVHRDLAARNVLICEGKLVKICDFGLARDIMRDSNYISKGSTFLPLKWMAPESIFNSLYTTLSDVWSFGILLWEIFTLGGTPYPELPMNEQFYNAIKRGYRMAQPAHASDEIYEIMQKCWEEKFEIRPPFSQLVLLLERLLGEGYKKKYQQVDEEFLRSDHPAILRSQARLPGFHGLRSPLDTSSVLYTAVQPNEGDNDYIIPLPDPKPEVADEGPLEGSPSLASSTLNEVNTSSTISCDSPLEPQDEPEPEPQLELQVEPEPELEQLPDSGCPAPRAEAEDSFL
Chain of Cyclin-dependent kinase 19 (Homo sapiens) (Q9BWU1 whole entry, the tested form may be a part): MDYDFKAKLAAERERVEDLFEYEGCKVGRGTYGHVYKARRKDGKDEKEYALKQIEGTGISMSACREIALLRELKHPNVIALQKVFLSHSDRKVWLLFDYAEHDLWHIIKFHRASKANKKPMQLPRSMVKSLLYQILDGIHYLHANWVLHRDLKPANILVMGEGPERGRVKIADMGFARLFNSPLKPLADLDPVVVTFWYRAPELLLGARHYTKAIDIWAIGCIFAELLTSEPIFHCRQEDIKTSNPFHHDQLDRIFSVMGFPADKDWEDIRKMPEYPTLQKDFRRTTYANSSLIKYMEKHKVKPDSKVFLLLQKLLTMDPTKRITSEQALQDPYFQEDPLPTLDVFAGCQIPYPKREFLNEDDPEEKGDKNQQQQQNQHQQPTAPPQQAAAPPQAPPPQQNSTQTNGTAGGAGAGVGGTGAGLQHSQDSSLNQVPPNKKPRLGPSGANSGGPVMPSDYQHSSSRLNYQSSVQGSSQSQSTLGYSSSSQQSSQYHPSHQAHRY

A word on the IC50: it is the concentration needed to halve the response being measured. As a reminder, the half-life is the time needed for the level to fall by half in the phase considered. A higher half-life goes with slow decline. Regarding `C=CC(=O)Nc1ccccc1Nc1nc(Nc2ccc(N3CCN(C)CC3)cc2)ncc1C(=O)Nc1c(C)cccc1Cl`, the Activity stood at 100% in series [1]; 7.3% in [2]; 72% in series [3]; 100% in series [4]; 100% in series [5]; 29% in series [6]. For the same compound, the Activity stood at 63% in series [7]; 72% in [8]; 100% in series [9]; 96% in series [10]; 100% in series [11]; 100% in [12]. Moreover, the Activity came out at 100% in series [13]; 100% in [14]; 1% in series [15]; 100% in [16]; 100% in series [18]; 66% in series [19]. The IC50 in the series with MDA-MB-231 and with NCI-H1975 was 300 nM each time. Besides, in [17], the half-life came to 1.29 h.
